Laboratory results taken from ChEMBL document CHEMBL5058577, “EUbOPEN Chemogenomics Library 2 (Multiplex)” (2022).

Tested on: Fibroblast
Assay: Multiplex assay against human fibroblast
Assay type: toxicity, cell-based
Outline: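 Phenotypes for tubulin, mitochondrial mass and membrane permeability are expressed as per cents of healthy-nucleus cells. Cells were stained live at seeding with Hoechst33342, BioTracker Green Microtubule Cytoskeleton Dye, MitoTracker Red and Annexin V Alexa Fluor 680, then imaged after compound addition on a CQ1 microscope at 37°C and 5% CO2. Machine-learning gating in CellPathfinder separated Hoechst high-intensity objects from normal cells, divided normal cells by nuclear state (healthy, pyknosed, fragmented) and divided pyknosed cells into mitotic or apoptotic.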

[1] = 12 h, 1 µM, compound concentration 1 uM, replicate 1
[2] = 12 h, 1 µM, compound concentration 1 uM, replicate 2
[3] = 12 h, 10 µM, compound concentration 10 uM, replicate 1
[4] = 12 h, 10 µM, compound concentration 10 uM, replicate 2
[5] = 24 h, 1 µM, compound concentration 1 uM, replicate 1
[6] = 24 h, 1 µM, compound concentration 1 uM, replicate 2
[7] = 24 h, 10 µM, compound concentration 10 uM, replicate 1
[8] = 24 h, 10 µM, compound concentration 10 uM, replicate 2
[9] = 48 h, 1 µM, compound concentration 1 uM, replicate 1
[10] = 48 h, 1 µM, compound concentration 1 uM, replicate 2
[11] = 48 h, 10 µM, compound concentration 10 uM, replicate 1
[12] = 48 h, 10 µM, compound concentration 10 uM, replicate 2

Compound: O=C(NCCNCC(O)COc1ccc(O)cc1)N1CCOCC1.O=C(NCCNCC(O)COc1ccc(O)cc1)N1CCOCC1.O=C(O)/C=C/C(=O)O (centres undefined) [XAMOTEROL FUMARATE]
- Population Apoptotic (%) [1]: 63%
- Population Fragmented Nuclei (%) [1]: 15%
- Population Healthy Nuclei (%) [1]: 67%
- Population Hoechst High Intensity Objects (%) [1]: 2%
- Population Membrane Permeable-Phenotype (%) [1]: 1%
- Population Mitochondria Different-Phenotype (%) [1]: 4%
- Population Mitotic Cells (%) [1]: 36%
- Population Normal (%) [1]: 97%
- Population Pyknosed Nuclei (%) [1]: 17%
- Population Tubulin-Different-Phenotype (%) [1]: 24%
- Total Cell Count [1]: 114
- Population Apoptotic (%) [2]: 43%
- Population Fragmented Nuclei (%) [2]: 23%
- Population Healthy Nuclei (%) [2]: 53%
- Population Hoechst High Intensity Objects (%) [2]: 4%
- Population Membrane Permeable-Phenotype (%) [2]: 16%
- Population Mitochondria Different-Phenotype (%) [2]: 7%
- Population Mitotic Cells (%) [2]: 56%
- Population Normal (%) [2]: 95%
- Population Pyknosed Nuclei (%) [2]: 23%
- Population Tubulin-Different-Phenotype (%) [2]: 55%
- Total Cell Count [2]: 167
- Population Apoptotic (%) [3]: 30%
- Population Fragmented Nuclei (%) [3]: 21%
- Population Healthy Nuclei (%) [3]: 64%
- Population Hoechst High Intensity Objects (%) [3]: 4%
- Population Membrane Permeable-Phenotype (%) [3]: 2%
- Population Mitochondria Different-Phenotype (%) [3]: 5%
- Population Mitotic Cells (%) [3]: 70%
- Population Normal (%) [3]: 95%
- Population Pyknosed Nuclei (%) [3]: 14%
- Population Tubulin-Different-Phenotype (%) [3]: 32%
- Total Cell Count [3]: 143
- Population Apoptotic (%) [4]: 17%
- Population Fragmented Nuclei (%) [4]: 30%
- Population Healthy Nuclei (%) [4]: 49%
- Population Hoechst High Intensity Objects (%) [4]: 5%
- Population Membrane Permeable-Phenotype (%) [4]: 4%
- Population Mitochondria Different-Phenotype (%) [4]: 11%
- Population Mitotic Cells (%) [4]: 82%
- Population Normal (%) [4]: 94%
- Population Pyknosed Nuclei (%) [4]: 20%
- Population Tubulin-Different-Phenotype (%) [4]: 43%
- Total Cell Count [4]: 154
- Population Apoptotic (%) [5]: 68%
- Population Fragmented Nuclei (%) [5]: 20%
- Population Healthy Nuclei (%) [5]: 63%
- Population Hoechst High Intensity Objects (%) [5]: 1%
- Population Membrane Permeable-Phenotype (%) [5]: 2%
- Population Mitochondria Different-Phenotype (%) [5]: 2%
- Population Mitotic Cells (%) [5]: 31%
- Population Normal (%) [5]: 98%
- Population Pyknosed Nuclei (%) [5]: 15%
- Population Tubulin-Different-Phenotype (%) [5]: 25%
- Total Cell Count [5]: 121
- Population Apoptotic (%) [6]: 50%
- Population Fragmented Nuclei (%) [6]: 28%
- Population Healthy Nuclei (%) [6]: 52%
- Population Hoechst High Intensity Objects (%) [6]: 2%
- Population Membrane Permeable-Phenotype (%) [6]: 18%
- Population Mitochondria Different-Phenotype (%) [6]: 6%
- Population Mitotic Cells (%) [6]: 50%
- Population Normal (%) [6]: 97%
- Population Pyknosed Nuclei (%) [6]: 19%
- Population Tubulin-Different-Phenotype (%) [6]: 63%
- Total Cell Count [6]: 149
- Population Apoptotic (%) [7]: 62%
- Population Fragmented Nuclei (%) [7]: 20%
- Population Healthy Nuclei (%) [7]: 67%
- Population Hoechst High Intensity Objects (%) [7]: 1%
- Population Membrane Permeable-Phenotype (%) [7]: 0%
- Population Mitochondria Different-Phenotype (%) [7]: 0%
- Population Mitotic Cells (%) [7]: 37%
- Population Normal (%) [7]: 98%
- Population Pyknosed Nuclei (%) [7]: 12%
- Population Tubulin-Different-Phenotype (%) [7]: 31%
- Total Cell Count [7]: 135
- Population Apoptotic (%) [8]: 42%
- Population Fragmented Nuclei (%) [8]: 34%
- Population Healthy Nuclei (%) [8]: 54%
- Population Membrane Permeable-Phenotype (%) [8]: 5%
- Population Mitochondria Different-Phenotype (%) [8]: 8%
- Population Mitotic Cells (%) [8]: 57%
- Population Pyknosed Nuclei (%) [8]: 11%
- Population Tubulin-Different-Phenotype (%) [8]: 41%
- Total Cell Count [8]: 172
- Population Apoptotic (%) [9]: 65%
- Population Fragmented Nuclei (%) [9]: 27%
- Population Healthy Nuclei (%) [9]: 57%
- Population Hoechst High Intensity Objects (%) [9]: 1%
- Population Membrane Permeable-Phenotype (%) [9]: 1%
- Population Mitochondria Different-Phenotype (%) [9]: 2%
- Population Mitotic Cells (%) [9]: 35%
- Population Normal (%) [9]: 98%
- Population Pyknosed Nuclei (%) [9]: 15%
- Population Tubulin-Different-Phenotype (%) [9]: 21%
- Total Cell Count [9]: 131
- Population Apoptotic (%) [10]: 40%
- Population Fragmented Nuclei (%) [10]: 42%
- Population Healthy Nuclei (%) [10]: 46%
- Population Hoechst High Intensity Objects (%) [10]: 2%
- Population Membrane Permeable-Phenotype (%) [10]: 7%
- Population Mitochondria Different-Phenotype (%) [10]: 4%
- Population Mitotic Cells (%) [10]: 60%
- Population Normal (%) [10]: 97%
- Population Pyknosed Nuclei (%) [10]: 10%
- Population Tubulin-Different-Phenotype (%) [10]: 65%
- Total Cell Count [10]: 140
- Population Apoptotic (%) [11]: 56%
- Population Fragmented Nuclei (%) [11]: 25%
- Population Healthy Nuclei (%) [11]: 62%
- Population Hoechst High Intensity Objects (%) [11]: 4%
- Population Membrane Permeable-Phenotype (%) [11]: 1%
- Population Mitochondria Different-Phenotype (%) [11]: 3%
- Population Mitotic Cells (%) [11]: 43%
- Population Normal (%) [11]: 95%
- Population Pyknosed Nuclei (%) [11]: 11%
- Population Tubulin-Different-Phenotype (%) [11]: 33%
- Total Cell Count [11]: 144
- Population Apoptotic (%) [12]: 52%
- Population Fragmented Nuclei (%) [12]: 33%
- Population Healthy Nuclei (%) [12]: 54%
- Population Hoechst High Intensity Objects (%) [12]: 3%
- Population Membrane Permeable-Phenotype (%) [12]: 6%
- Population Mitochondria Different-Phenotype (%) [12]: 4%
- Population Mitotic Cells (%) [12]: 47%
- Population Normal (%) [12]: 96%
- Population Tubulin-Different-Phenotype (%) [12]: 48%
- Total Cell Count [12]: 157
